Experimental findings from ChEMBL document CHEMBL1152678, “Synthesis of bis-Schiff bases of isatins and their antiglycation activity” (Bioorg Med Chem, 2009) are described below.

A short description of one series: Antiglycation activity assessed as inhibition of BSA-derived advance glycated end product formation after 9 days by spectrophotometry. The class given is physicochemical.
Details: not given; call rule not given here
In outline:
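BSA (100 mg/ml) incubated with 14 mM methylglyoxal in 0.1 M phosphate buffer pH 7.4 containing NaN₃ (30 mM), aseptic, 37 °C for 9 days, with or without various concentrations of test compounds (DMSO stocks); triplicate samples. AGE-related fluorescence read; % inhibition = (1 − fluorescence of test/fluorescence of control) × 100.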
In the case of `O=C1Nc2ccc(Cl)cc2/C1=N/N=C/c1ccccc1O`, the IC50 entry is reported as “Not Active”. For the compound `O=C1Nc2ccc(Cl)cc2/C1=N/N=C/c1ccc(F)cc1`, the half-inhibitory concentration (IC50) entry is “Not Active”. Take `O=C1Nc2ccccc2/C1=N/N=C/c1ccc(F)cc1`: the IC50 entry is on record as “Not Active”. On to `O=C1Nc2ccccc2/C1=N/N=C/c1ccc2ccccc2c1`, for which the IC50 entry is “Not Active”. The same measure, in the same setting: the result for `COc1ccc(/C=N/N=C2\C(=O)Nc3ccc(Cl)cc32)cc1OC` reads “Not Active”; that for `CCOc1ccc(/C=N/N=C2\C(=O)Nc3ccccc32)cc1`, “Not Active”. As to `Cc1ccc(O)c(/C=N/N=C2\C(=O)Nc3ccccc32)c1`, the IC50 result is reported as “Not Active”. Take `O=C1Nc2c(Cl)ccc(Cl)c2/C1=N/N=C/c1ccccc1F`: the IC50 result is “Not Active”. Regarding `O=C1Nc2ccccc2/C1=N/N=C/c1ccc(Cl)c(Cl)c1`, the IC50 entry is recorded as “Not Active”. As for `COc1cccc(/C=N/N=C2\C(=O)Nc3c(Cl)ccc(Cl)c32)c1O`, the IC50 entry is “Not Active”.

The series is the same for the next values; noted with them: read-out: IC50.
`O=C1Nc2ccccc2/C1=N/N=C/c1ccccc1F`: the IC50 was determined as 362 µM. The same measure, in the same setting: then `CCOc1ccccc1/C=N/N=C1\C(=O)Nc2ccccc21`, with 416 µM; and `O=C1Nc2ccc(Cl)cc2/C1=N/N=C/c1ccc(O)c(O)c1`, with 469 µM. As for `COc1ccccc1/C=N/N=C1\C(=O)Nc2ccccc21`, the IC50 worked out at 458 µM. As to `COc1cccc(/C=N/N=C2\C(=O)Nc3ccccc32)c1O`, the IC50 came to 359 µM. On to `O=C1Nc2ccccc2/C1=N/N=C/c1cccc(O)c1`, for which the IC50 turned out to be 634 µM. Take `O=C1Nc2ccccc2/C1=N/N=C/c1cccc(Cl)c1`: the IC50 amounted to 312 µM. On to `O=C1Nc2ccccc2/C1=N/N=C/c1ccccc1[N+](=O)[O-]`, for which the IC50 worked out at 244 µM. In the case of `O=C1Nc2ccccc2/C1=N/N=C/c1ccccc1O`, the IC50 came out at 444 µM.

Take `O=C1Nc2ccccc2/C1=N/N=C/c1cccc2ccccc12`: the IC50 was 380 µM. As to `O=C1Nc2ccccc2/C1=N/N=C/c1cc(Cl)ccc1O`, the IC50 was 634 µM. Still for that read-out and setting: then `O=C1Nc2ccccc2/C1=N/N=C/c1ccc([N+](=O)[O-])cc1`, with 258 µM; and `CN(C)c1ccc(/C=N/N=C2\C(=O)Nc3ccccc32)cc1`, with 406 µM. Same read-out and setting: then `O=C1Nc2ccccc2/C1=N/N=C/c1ccc(O)cc1`, with 313 µM; and `O=C1Nc2c(Cl)ccc(Cl)c2/C1=N/N=C/c1ccc2ccccc2c1`, with 416 µM. `COc1ccc(/C=N/N=C2\C(=O)Nc3c(Cl)ccc(Cl)c32)cc1OC`: the IC50 was 366 µM. As for `O=C1Nc2ccccc2/C1=N/N=C/c1ccc(O)c(O)c1`, the IC50 was determined as 291 µM. On the same count and under the same terms, then `C[C@@H]1O[C@@H](OC[C@H]2O[C@@H](Oc3c(-c4ccc(O)c(O)c4)oc4cc(O)cc(O)c4c3=O)[C@H](O)[C@@H](O)[C@@H]2O)[C@H](O)[C@H](O)[C@H]1O` [RUTIN], with 294 µM.
